Results on 15 molecules are retold here after ChEMBL document CHEMBL2074476, “Contribution of organic anion transporting polypeptide OATP-C to hepatic elimination of the opioid pentapeptide analogue [D-Ala2, D-Leu5]-enkephalin” (J Pharm Pharmacol, 2003).

In series [1] the target is T1, Solute carrier organic anion transporter family member 1B1 (Homo sapiens, UniProt Q9Y6L6).
T1 sequence (Q9Y6L6 whole entry): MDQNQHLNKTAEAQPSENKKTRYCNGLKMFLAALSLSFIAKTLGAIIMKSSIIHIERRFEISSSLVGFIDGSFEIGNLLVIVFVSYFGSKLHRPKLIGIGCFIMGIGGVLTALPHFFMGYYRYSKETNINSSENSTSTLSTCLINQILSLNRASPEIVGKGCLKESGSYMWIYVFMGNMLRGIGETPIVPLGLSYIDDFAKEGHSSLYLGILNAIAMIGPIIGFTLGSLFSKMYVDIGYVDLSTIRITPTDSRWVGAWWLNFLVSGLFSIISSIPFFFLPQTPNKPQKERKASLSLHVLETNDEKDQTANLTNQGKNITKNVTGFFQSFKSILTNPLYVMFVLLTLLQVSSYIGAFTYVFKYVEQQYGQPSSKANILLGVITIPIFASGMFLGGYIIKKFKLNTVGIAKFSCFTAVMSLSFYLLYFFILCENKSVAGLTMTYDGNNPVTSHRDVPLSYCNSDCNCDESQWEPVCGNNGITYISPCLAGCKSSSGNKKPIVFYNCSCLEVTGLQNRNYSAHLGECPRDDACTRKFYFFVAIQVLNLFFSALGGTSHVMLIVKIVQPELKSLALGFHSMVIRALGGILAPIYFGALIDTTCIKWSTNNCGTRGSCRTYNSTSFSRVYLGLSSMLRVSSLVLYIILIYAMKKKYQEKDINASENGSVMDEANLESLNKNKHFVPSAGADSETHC
Briefly: TP_TRANSPORTER: inhibition of E1S uptake (E1S: 0.004 uM, Ala4: 5000 uM) in Xenopus laevis oocytes. It is filed as functional, cell-based. Conditions: oocyte. In a few lines:
(§1)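 Oocytes injected with OATP-C cRNA (25 ng), cultured 3 days in modified Barth's solution, then incubated 30 min at 25 °C in medium 1 (pH 7.4) with [3H]estrone-3-sulfate (4 nM) plus or minus inhibitor. OATP-C-specific uptake = total minus water-injected oocyte uptake, expressed as percent of control; mean ± s.e.m., n = 5–10.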

Series [2] has as its target T1, Solute carrier organic anion transporter family member 1B1. The series can be described thus: TP_TRANSPORTER: inhibition of E1S uptake (E1S: 0.004 uM, CCK-8: 100 uM) in Xenopus laevis oocytes. It is filed as functional, cell-based. The arrangement: scale not given: the % may be the effect or the level left. Conditions: oocyte. In a few lines: as §1
For series [3], the target named is T2, Solute carrier organic anion transporter family member 1B1 (OATP1B1) (Homo sapiens, UniProt Q9Y6L6).
T2 sequence (Q9Y6L6 whole entry): T1 sequence (Q9Y6L6 whole entry)
Briefly: TP_TRANSPORTER: inhibition of E1S uptake (E1S: 0.004 uM, Ala5: 5000 uM) in Xenopus laevis oocytes. Conditions: probe E1S (0.004 uM), read-out: Activity. It is filed as functional, cell-based, Oocyte. Further details: scale not given: the % may be the effect or the level left. In a few lines:
as §1

Series [4] deals with T1, Solute carrier organic anion transporter family member 1B1. Briefly: TP_TRANSPORTER: inhibition of E1S uptake (E1S: 0.004 uM, Gly4: 5000 uM) in Xenopus laevis oocytes. The class given is functional, cell-based. Conditions: oocyte. An outline of the steps:
as §1

Series [5] shares this target. The series can be described thus: TP_TRANSPORTER: inhibition of E1S uptake (E1S: 0.004 uM, YdAG: 1000 uM) in Xenopus laevis oocytes. The settings on record: oocyte. The class given is functional, cell-based. In a few lines: as §1
For series [6], the target named is T2, Solute carrier organic anion transporter family member 1B1 (OATP1B1). Briefly: TP_TRANSPORTER: inhibition of E1S uptake (E1S: 0.004 uM, des-tyrosine DADLE: 1000 uM) in Xenopus laevis oocytes. It is filed as functional, cell-based, Oocyte. The arrangement: scale not given: the % may be the effect or the level left. The settings on record: probe E1S (0.004 uM), read-out: Activity. In a few lines:
as §1

Series [7] addresses T1, Solute carrier organic anion transporter family member 1B1. Briefly: TP_TRANSPORTER: uptake of [D-Pen2,D-Pen5]-enkephalin at a concentration of 0.02 u M in Xenopus laevis oocytes. Conditions: oocyte, 0.02 µM. The class given is functional, cell-based. An outline of the steps:
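OATP-C cRNA- or water-injected oocytes incubated 60 min at 25 °C in medium 1 (pH 7.4) with [3H]DPDPE (20 nM). Washed with ice-cold buffer, solubilized in 5% SDS, radioactivity counted. Uptake given as cell-to-medium ratio (uptake amount divided by medium concentration); mean ± s.e.m., n = 5–10.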

Series [8] has as its target T2, Solute carrier organic anion transporter family member 1B1 (OATP1B1). Briefly: in vitro. Conditions: xenopus laevis, Xenopus laevis oocytes, probe E1S (0.004 uM).
Series [9] addresses T1, Solute carrier organic anion transporter family member 1B1. The series can be described thus: TP_TRANSPORTER: inhibition of E1S uptake (E1S: 0.004 uM, PAH: 500 uM) in Xenopus laevis oocytes. The settings on record: oocyte. The class given is functional, cell-based. In a few lines: as §1
The target of series [10] is T2, Solute carrier organic anion transporter family member 1B1 (OATP1B1). The series can be described thus: TP_TRANSPORTER: inhibition of E1S uptake (E1S: 0.004 uM, YGG: 1000 uM) in Xenopus laevis oocytes. The settings on record: probe E1S (0.004 uM), read-out: Activity. It is filed as functional, cell-based, Oocyte. Further details: scale not given: the % may be the effect or the level left. An outline of the steps:
as §1

For series [11] the target is unchanged. Briefly: TP_TRANSPORTER: inhibition of E1S uptake (E1S: 0.004 uM, DADLE: 1000 uM) in Xenopus laevis oocytes. The class given is functional, cell-based, Oocyte. Further details: scale not given: the % may be the effect or the level left. Conditions: probe E1S (0.004 uM), read-out: Activity. An outline of the steps: as §1
Series [12] has the same target. The series can be described thus: TP_TRANSPORTER: inhibition of E1S uptake (E1S: 0.004 uM, Quinidine: 500 uM) in Xenopus laevis oocytes. It is filed as functional, cell-based, Oocyte. Further details: scale not given: the % may be the effect or the level left. Conditions: probe E1S (0.004 uM), read-out: Activity. In a few lines: as §1
For series [13] the target is unchanged. The series can be described thus: TP_TRANSPORTER: inhibition of E1S uptake (E1S: 0.004 uM, BSP: 50 uM) in Xenopus laevis oocytes. It is filed as functional, cell-based, Oocyte. Further details: scale not given: the % may be the effect or the level left. Conditions: probe E1S (0.004 uM), read-out: Activity. An outline of the steps:
as §1

Series [14] shares this target. Briefly: TP_TRANSPORTER: inhibition of DPDPE uptake (DPDPE: 0.02 uM) in Xenopus laevis oocytes. Conditions: probe DPDPE (0.02 uM). The class given is functional, cell-based, Oocyte. Further details: scale not given: the % may be the effect or the level left.
The target of series [15] is T1, Solute carrier organic anion transporter family member 1B1. The series can be described thus: TP_TRANSPORTER: inhibition of E1S uptake (E1S: 0.004 uM, Carnitine: 50 uM) in Xenopus laevis oocytes. It is filed as functional, cell-based. The settings on record: oocyte. An outline of the steps: as §1

Where a SMILES comes first, the peptide text is derived from it. [ ]: non-standard residue; d: D form.

Take `C[C@H](N)C(=O)N[C@@H](C)C(=O)N[C@@H](C)C(=O)N[C@@H](C)C(=O)O` (H-AAAA-OH): in series [1], the Activity result is “is not an inhibitor [-]”.

Consider `CSCC[C@H](NC(=O)[C@H](Cc1ccc(OS(=O)(=O)O)cc1)NC(=O)[C@@H](N)CC(=O)O)C(=O)NCC(=O)N[C@@H](Cc1c[nH]c2ccccc12)C(=O)N[C@@H](CCSC)C(=O)N[C@@H](CC(=O)O)C(=O)N[C@@H](Cc1ccccc1)C(N)=O` [SINCALIDE], for which the Activity in series [2] amounted to 9.1%.

In the case of `C[C@H](N)C(=O)N[C@@H](C)C(=O)N[C@@H](C)C(=O)N[C@@H](C)C(=O)N[C@@H](C)C(=O)O`, in [3], the activity at 5000 µM is 86.3%.

Consider `NCC(=O)NCC(=O)NCC(=O)NCC(=O)O` (H-GGGG-OH), for which the Activity entry in series [4] is “is not an inhibitor [-]”.

Regarding `C[C@@H](NC(=O)[C@@H](N)Cc1ccc(O)cc1)C(=O)NCC(=O)O` (H-Tyr-[dA]-Gly-OH), the Activity result in [5] is “is not an inhibitor [-]”.

On to `CC(C)C[C@@H](NC(=O)[C@H](Cc1ccccc1)NC(=O)CNC(=O)[C@@H](C)N)C(=O)O`, for which, in [6], the activity at 1000 µM was 62.5%.

Regarding `CC1(C)SSC(C)(C)[C@@H](NC(=O)[C@@H](N)Cc2ccc(O)cc2)C(=O)NCC(=O)N[C@@H](Cc2ccccc2)C(=O)N[C@H]1C(=O)O`, in [7], the Activity result was “substrate [+]”.

The molecule `CC(C)C[C@H](NC(=O)[C@H](Cc1ccccc1)NC(=O)CNC(=O)CNC(=O)[C@@H](N)Cc1ccc(O)cc1)C(=O)O` [ENKEPHALIN] yielded an activity at 1000 µM in [8] of 26.8%.

With `Nc1ccc(C(=O)NCC(=O)O)cc1` [AMINOHIPPURIC ACID], in series [9], the Activity result is “is not an inhibitor [-]”.

Regarding `N[C@@H](Cc1ccc(O)cc1)C(=O)NCC(=O)NCC(=O)O` (H-Tyr-Gly-Gly-OH), the activity at 1000 µM in series [10] is 77.2%.

Consider `CC(C)C[C@@H](NC(=O)[C@H](Cc1ccccc1)NC(=O)CNC(=O)[C@@H](C)NC(=O)[C@@H](N)Cc1ccc(O)cc1)C(=O)O` [DADLE], for which the activity at 1000 µM in series [11] turned out to be 35.4%.

Turning to `C=C[C@H]1C[N@@]2CC[C@H]1C[C@@H]2[C@@H](O)c1ccnc2ccc(OC)cc12` [QUINIDINE], the activity at 500 µM in series [12] turned out to be 81%.

In the case of `O=C1OC(c2ccc(O)c(S(=O)(=O)O)c2)(c2ccc(O)c(S(=O)(=O)O)c2)c2c(Br)c(Br)c(Br)c(Br)c21` [SULFOBROMOPHTHALEIN SODIUM], in [13], the activity at 50 µM stood at 8%. This molecule also registered an Activity in series [14] of 25%.

In the case of `C[C@]12CC[C@@H]3c4ccc(OS(=O)(=O)O)cc4CC[C@H]3[C@@H]1CCC2=O` [ESTRONE SULFURIC ACID], in [14], the Activity worked out at 50%.

As for `C[N+](C)(C)CC(O)CC(=O)[O-]` (stereo unspecified) [CARNITINE], the Activity result in series [15] was “is not an inhibitor [-]”.
